Compounds with a hit are over-represented: about 1.3% of the library has one in this group of screens.
S100A4 inh HTS – blocks human S100A4 binding to myosin IIA peptide; S100A4/TAMRA-MyoIIA peptide fluorescence polarization; inhibition, % at 10.7 µM; P26447; 0.14% of 360,000 active;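 active = mean inhibition of at least 70% across replicates, with every replicate also reaching that level; inconclusive = mean inhibition reaches 70% but some replicates fall short; inactive = mean inhibition below 70%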
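Material: S100A4 monomer (human). Medium: Calcium-containing HEPES buffer, pH 7.2. Probe or stimulus: labelled myosin peptide probe, 5 nM. Compound dosing: one concentration per compound. Timing: polarization read 5 min after assay mix addition, stable 5–60 min. Benchmarks: DMSO as neutral control, TFP as positive control.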
AF4-AF9 inh – blocks AF4 peptide binding to human AF9; 0.47% of 350,000 active; inhibition, % at 10 µM; AlphaScreen, biotin-AF4 peptide binding to FLAG-AF9; AID 651704; P42568;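 active = every replicate reaching a set inhibition limit, whatever the replicate mean, cut at about 25% in these data; inconclusive = mean inhibition reaches that limit but some replicates miss it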;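 also: 0% = plate neutral control median and 100% = total signal loss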
GSIS activator – primary screen for activators of insulin secretion dependent on glucose, INS-1E cells, GLuc reporter luminescence; 0.61% of 370,000 active; activation, % at 16.6 µM; INS-1E GLuc reporter insulin secretion, 2-3 h;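 active = lowest replicate activation of at least 40%, so every replicate reaches that level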;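 also: 0% = median of neutral control wells and 100% = median of IBMX positive control wells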
RAD54 branch – blocks human RAD54 Holliday junction branch migration | Q92698 | FAM/BHQ fluorescence | inhibition, % at 10.4 µM | 0.14% of 360,000 active;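 active = mean normalized replicate activity at least 40 and at least half of replicates scoring 40 or more; inconclusive = only one of the two criteria met; inactive = mean below 40 and under half of replicates reaching 40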;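 also: 0% = median of neutral control wells and 100% = median of positive control wells; inhibitors cause a drop in the FAM fluorescence signal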
Target sequence (Q92698 whole entry, looked up): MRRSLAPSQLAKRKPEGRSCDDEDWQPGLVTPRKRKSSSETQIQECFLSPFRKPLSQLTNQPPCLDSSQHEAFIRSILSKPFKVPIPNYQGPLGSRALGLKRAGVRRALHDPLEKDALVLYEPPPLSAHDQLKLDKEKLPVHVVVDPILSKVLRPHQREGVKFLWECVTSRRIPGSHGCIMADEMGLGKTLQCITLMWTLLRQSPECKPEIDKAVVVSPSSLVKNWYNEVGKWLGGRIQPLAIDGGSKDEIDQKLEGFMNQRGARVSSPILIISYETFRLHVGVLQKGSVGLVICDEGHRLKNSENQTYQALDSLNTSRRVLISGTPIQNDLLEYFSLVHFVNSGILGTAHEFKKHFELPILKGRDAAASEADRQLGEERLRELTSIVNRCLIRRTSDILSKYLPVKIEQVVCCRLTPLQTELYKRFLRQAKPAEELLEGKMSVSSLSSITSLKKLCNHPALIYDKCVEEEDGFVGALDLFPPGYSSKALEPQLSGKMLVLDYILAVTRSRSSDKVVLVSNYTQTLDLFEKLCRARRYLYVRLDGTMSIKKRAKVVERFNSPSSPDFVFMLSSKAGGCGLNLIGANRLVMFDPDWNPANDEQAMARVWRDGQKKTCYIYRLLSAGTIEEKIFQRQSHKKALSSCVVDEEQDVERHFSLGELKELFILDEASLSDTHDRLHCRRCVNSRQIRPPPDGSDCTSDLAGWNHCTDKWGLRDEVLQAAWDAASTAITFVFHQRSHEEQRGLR
RAD52 anneal inh – inhibitors of human RAD52 DNA annealing; AID 651710; inhibition, % at 18.7 µM; recombinant RAD52 DNA annealing, FRET fluorescence; 0.46% of 360,000 active;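 active = every replicate showing at least 50% inhibition; inconclusive = mean inhibition at least 50% but not in every replicate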
Rad54 DNA ctr – counter-screen for Rad54 inhibitors: DNA binding compounds; AC50, µM (titrated, usually from 35 µM), for the others: top-dose activity change, negative = DNA binding; shares compounds with RAD54 branch; 8% of 460 active; Acridine orange-DNA displacement, fluorescence polarization, 20 min;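 active = signal drop giving an AC50 within twice the top valid tested concentration of each sample, actives reach about 35 µM in these data; inactive = activity opposite to expected, plus the rest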;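 also: polarization loss reports compound binding to salmon sperm DNA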
RAD52 DNA ctr – binds DNA, flagging false RAD52 inhibitor hits; shares compounds with RAD52 anneal inh; 8% of 1,000 active; Salmon sperm DNA/acridine orange FP displacement, DNA binding; AC50, µM;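 active = fitted half-maximal concentration for signal loss at or below twice the highest dose tested, in every separate run, actives reach about 64 µM in these data; inconclusive = runs disagree, or flat partial signal loss, or poor fit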
Active calls of the source: *; i = inactive; u = inconclusive; x = no result shown.

SMILES	S100A4 inh HTS	AF4-AF9 inh	GSIS activator	RAD54 branch	RAD52 anneal inh	Rad54 DNA ctr	RAD52 DNA ctr
C/C=C/c1ccc([C@H]2[C@@H](CO)N(C(=O)C3CCC3)[C@@H]2CNC(=O)NC(C)C)cc1	-5	-1	-3	x	-14	x	x
CCN(CC)S(=O)(=O)c1ccc(Cl)c(C(=O)Nc2nnc(C)s2)c1	x	x	x	u	x	-8%	x
COc1cc2nc(Nc3ccc(F)cc3)nc(N)c2cc1OC	-2	13	-13	59*	62*	11%	59µM*
O=c1c2ccccc2oc2ccc(NCCCN3CCOCC3)cc12	4	10	x	u	-4	18%	x
Cn1c(C(=O)NCCCN2CCOCC2)cc2c(=O)n(C)c3ccccc3c21	3	-4	-11	u	15	-20%	x
CCN1CCN(C(=S)Nc2ccc3nc(N4CCN(C)CC4)cc(C)c3c2)CC1	6	4	15	56*	89*	0%	i
CCCCN(CC)CCNC(=S)Nc1ccc2nc(N3CCN(C)CC3)cc(C)c2c1	-1	10	5	55*	60*	6%	i
CN(C)CCCNc1nc2cc(-c3cccc(Cl)c3)sc2c(=O)n1C	-6	7	-5	50*	89*	-7%	i
C/C=C/c1cnc2c(c1)C(=O)N([C@H](C)CO)C[C@H](C)[C@@H](CN(C)Cc1cncnc1)O2	0	-12	-7	0	9	x	x
CC(C)C#Cc1ccc2c(c1)O[C@@H](CN(C)C(=O)c1ccncc1)[C@H](C)CN([C@H](C)CO)S2(=O)=O	6	1	-6	-11	1	x	x
O=C(Nc1ccc(Nc2ccncc2)cc1)c1ccc(Nc2ccnc3ccc([N+](=O)[O-])cc23)cc1	-21	-1	16	128*	94*	4%	i
Cc1ccc(-c2nc(C(=O)NCCCN(C)C)cc3c2[nH]c2ccccc23)cc1	-2	17	-20	105*	93*	-12%	u
COc1ccc(-c2cc(NC=O)c3ncc(-c4cccc(C(=O)NCCN(C)C)c4)n3c2)cn1	-10	9	33	95*	81*	-11%	i
C[C@@H]1CN([C@H](C)CO)C(=O)c2cc(NC(=O)Nc3ccc4c(c3)OCO4)ccc2O[C@@H](C)CCCCO[C@H]1CN(C)S(=O)(=O)c1cn(C)cn1	-4	2	-13	3	-2	x	x
COc1ccc(-c2cc3nc(NCCCN(C)C)n(C)c(=O)c3s2)cc1OC	1	5	6	69*	84*	-6%	i
CCC(=O)Nc1nnc(-c2cccs2)s1	2	-1	14	x	-2	x	x
Cc1cc2cc(CNC(=O)Cc3ccc([N+](=O)[O-])cc3)ccc2n1C	21	0	0	x	-29	x	x
C[C@H](NC(=O)c1nc[nH]c1C(=O)N1CCN(C(=O)OC(C)(C)C)CC1)C(=O)OCc1ccccc1	0	-1	-3	7	3	x	x
COc1ccc(Nc2cc(C)nc3ccc(OC)cc23)cc1	-2	-9	16	64*	56*	4%	i
CCN1CCN(c2cc(C)c3cc(NC(=S)N4CCCCC4)ccc3n2)CC1	-4	19	11	u	85*	-11%	i
CCN(CC)CCNc1nc(SC)nc2sc3c(c12)CCN(C)C3	-15	10	12	53*	56*	6%	i
COc1ccc(OC)c(Nc2nc(NCCO)c3ccccc3n2)c1	-4	18	13	94*	88*	-9%	i
CCOC(=O)c1cnc2c(CC)cccc2c1NCCCN1CCOCC1	6	0	45	u	32	10%	x
COCC#Cc1ccc2c(c1)O[C@H](CN(C)CC1CCCCC1)[C@H](C)CN([C@H](C)CO)S2(=O)=O	x	x	17	x	x	x	x
CCN(CC)CCN(C(=O)C1=COCCO1)c1nc2c(OC)ccc(OC)c2s1	-1	5	14	77*	88*	10%	i
SMILES	S100A4 inh HTS	AF4-AF9 inh	GSIS activator	RAD54 branch	RAD52 anneal inh	Rad54 DNA ctr	RAD52 DNA ctr
CCCCN(CCCC)C(=O)C1(P(=O)(c2ccccc2)c2ccccc2)CCC1	-1	3	-30	-4	0	x	x
COc1ccc(-c2cnc3c(NC(C)=O)cc(-c4cccc(C(=O)NCCN(C)C)c4)cn23)cc1OC	-1	17	49	76*	101*	1%	i
Cc1ccsc1-c1cc2nc(NCCCN(C)C)n(C)c(=O)c2s1	-7	12	6	u	58*	3%	i
COc1ccc2c3c(n(C)c2c1)[C@H](CO)N(C(=O)C1CCC1)CC31CCN(Cc2cccc(F)c2)CC1	-9	u	-6	x	9	x	x
CN1CCC[C@H]1CCNc1ccc2c(=O)c3ccccc3n(C)c2c1	-1	-9	-3	90*	50*	-10%	i
COc1ccccc1CNc1nc(NC(C)C)nc2cc(-c3ccccc3)sc12	-3	9	-8	11	-9	x	x
Cn1c2ccccc2c(=O)c2cc(NCCCN3CCOCC3)ccc21	-3	-26	22	116*	70*	2%	i
Cc1ccc2nc3c(c(Nc4ccc(O)cc4)c2c1)CCC3	-4	15	23	67*	46	-1%	i
COc1cc(-c2cnc3c(NC=O)cc(-c4cccc(C(=O)NCCN(C)C)c4)cn23)cc(OC)c1OC	-1	21	4	101*	93*	-2%	i
CCCCN(CC)CCCNC(=O)c1cc2c(-c3ccc(OC)c(OC)c3)nn(C)c2s1	-5	5	-8	91*	94*	-12%	i
COc1ccc2c3c(n(C)c2c1)[C@@H](CO)NCC31CN(C(C)=O)C1	x	0	15	x	x	x	x
C[C@H](CO)N1C[C@H](C)[C@H](CN(C)Cc2ccc(C(=O)Nc3ccccc3N)cc2)Oc2c(NC(=O)c3nc4ccccc4s3)cccc2C1=O	-22	4	0	0	19	x	x
CCN1CCN(c2cc(C)c3cc(NC(=S)N4CCCC(C)C4)ccc3n2)CC1 (centres undefined)	-7	15	-8	63*	52*	1%	i
Cc1ccc(/C=C2/Sc3ccccc3N(CC(=O)NCC3CCCO3)C2=O)cc1 (centres undefined)	x	x	x	-2	x	x	x
COc1cccc(-c2cnc3c(NC(C)=O)cc(-c4cccc(C(=O)NCCN(C)C)c4)cn23)c1	-4	u	27	78*	100*	0%	i
COc1ccc2c3c([nH]c2c1)[C@@H](CO)N(C(=O)c1cccnc1)CC31CCN(C(=O)c2cccnc2)CC1	2	-19	9	x	-6	x	x
Cc1ccccc1OCC(O)CNC1CCC(NCC(O)COc2ccccc2C)CC1 (centres undefined)	-1	21	74	22	-15	x	i
CCN1C(=O)CCN(C2CCCC2)c2nc(Nc3ccc(C(=O)NC4CCN(C)CC4)cc3OC)ncc21	0	6	-1	u	63*	3%	i
C[C@@H]1CN([C@@H](C)CO)C(=O)c2cc(NS(=O)(=O)c3cn(C)cn3)ccc2O[C@H]1CN(C)Cc1ccccc1	-26	-1	20	-6	5	x	x
